Assay results from ChEMBL document CHEMBL3272032, “Antifolate studies. Activities of 40 potential antimalarial compounds against sensitive and chlorguanide triazine resistant strains of folate-requiring bacteria and Escherichia coli” (J Med Chem, 1977).
The source made the active and inactive calls. No cut-off for these calls is given here.

How the values were obtained:
[1] = tested on: Enterococcus faecium; experiment: Antibacterial activity against chlorguanide triazine-resistant Streptococcus faecium ATCC 8043 assessed as reduction in growth in presence of 0.002 ug/ml folic acid; assay type: functional, organism-based
Procedure, shortened: (§1)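 Folate-requiring strains grown in medium with folic acid, 0.002 µg/ml for S. faecium and 0.001 µg/ml for L. casei; P. cerevisiae given folinic acid, 0.001 µg/ml. Resistant substrains came from serial transfer in rising chlorguanide triazine, and the most resistant were used. Compounds tested up to 1000 µg/ml, or 100 µg/ml when supply was limited. Growth read as Klett turbidity; IC50 is the µM concentration giving 50% growth inhibition.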

[2] = tested on: Lacticaseibacillus casei; experiment: Antibacterial activity against sensitive Lactobacillus casei ATCC 7469 assessed as reduction in growth in presence of 0.001 ug/ml folic acid; assay type: functional, organism-based
Procedure, shortened: (§2)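 Folate-requiring strains in the medium of the earlier assay method. Folic acid was 0.002 μg/ml for S. faecium and 0.001 μg/ml for L. casei. Turbidity read on a Klett-Summerson colorimeter. IC50 is the micromolar concentration reducing growth to 50% of control. Top concentration was 1000 μg/ml, or 100 μg/ml if supply was limited.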

[3] = tested on: Lacticaseibacillus casei; experiment: Antibacterial activity against chlorguanide triazine-resistant Lactobacillus casei ATCC 7469 assessed as reduction in growth in presence of 0.001 ug/ml folic acid; assay type: functional, organism-based; procedure, shortened: as §1
[4] = tested on: Pediococcus; experiment: Antibacterial activity against sensitive Pediococcus cerevisiae ATCC 808 assessed as reduction in growth in presence of 0.001 ug/ml folinic acid; assay type: functional
Procedure, shortened: (§3)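 P. cerevisiae grown with folinic acid at 0.001 μg/ml in the earlier-described medium. Turbidity read on a Klett-Summerson colorimeter. IC50 is the micromolar concentration reducing growth to 50% of control. Top concentration was 1000 μg/ml, or 100 μg/ml when supply was limited.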

[5] = tested on: Pediococcus; experiment: Antibacterial activity against chlorguanide triazine-resistant Pediococcus cerevisiae ATCC 808 assessed as reduction in growth in presence of 0.001 ug/ml folinic acid; assay type: functional; procedure, shortened: as §1
[6] = tested on: Escherichia coli; experiment: Antibacterial activity against sensitive Escherichia coli ATCC 10536 assessed as reduction in growth in presence of p-aminobenzoic acid; assay type: functional, organism-based
Procedure, shortened: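 Reversal test. Drug inhibition was challenged with PABA in Sahyun et al. medium plus 0.6% acid-hydrolyzed casein. Growth read as turbidity on a Klett-Summerson colorimeter. Scored as reversal or nonreversal of the drug inhibition.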

[7] = tested on: Plasmodium berghei; experiment: Antimalarial activity against Plasmodium berghei infected in sc dosed mouse assessed as active dose required to increase of 100% in mean survival time; assay type: functional; conditions: read-out: MED
Procedure, shortened: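 Mice received a standard blood-induced P. berghei inoculum and were then treated with one subcutaneous dose of compound suspended in peanut oil. The minimum active dose is the lowest dose that raised mean survival time by 100%.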

[8] = tested on: Plasmodium berghei; experiment: Antimalarial activity against Plasmodium berghei infected in sc dosed mouse assessed as dose required to survivors for period of 60 days; assay type: functional
Procedure, shortened: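 Mice infected with a blood-induced P. berghei inoculum were given one subcutaneous dose in peanut oil. Survivors at 60 days counted as cured. The minimum curative dose is the lowest dose that cured any mouse.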

[9] = tested on: Enterococcus faecium; experiment: Antibacterial activity against sensitive Streptococcus faecium ATCC 8043 assessed as reduction in growth; assay type: functional, organism-based; procedure, shortened: as §1
[10] = tested on: Enterococcus faecium; experiment: Antibacterial activity against chlorguanide triazine-resistant Streptococcus faecium ATCC 8043 assessed as reduction in growth; assay type: functional, organism-based; procedure, shortened: as §1
[11] = tested on: Enterococcus faecium; experiment: Fold increase in resistance, ratio of IC50 for chlorguanide triazine-resistant Streptococcus faecium ATCC 8043 to IC50 for sensitive Streptococcus faecium ATCC 8043; assay type: functional
Procedure, shortened: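 Resistant S. faecium substrain raised by serial transfer in increasing chlorguanide triazine. IC50 (µM, 50% growth inhibition by turbidity) was found for resistant and parent strains in folic acid (0.002 µg/ml) medium. Fold increase taken as IC50 resistant / IC50 sensitive.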

[12] = tested on: Lacticaseibacillus casei; experiment: Antibacterial activity against sensitive Lactobacillus casei ATCC 7469 assessed as reduction; assay type: functional, organism-based; procedure, shortened: as §1
[13] = tested on: Lacticaseibacillus casei; experiment: Antibacterial activity against chlorguanide triazine-resistant Lactobacillus casei ATCC 7469 assessed as reduction in growth; assay type: functional, organism-based; procedure, shortened: as §1
[14] = tested on: Lacticaseibacillus casei; experiment: Fold increase in resistance, ratio of IC50 for chlorguanide triazine-resistant Lactobacillus casei ATCC 7469 to IC50 for sensitive Lactobacillus casei ATCC 7469; assay type: functional
Procedure, shortened: (§4)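 Resistant substrains were made by serial transfer in rising concentrations of cycloguanil, and the most resistant isolate of each organism was used. Both strains were assayed turbidimetrically under identical conditions. FIR = IC50 of the resistant strain divided by IC50 of the sensitive parent.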

[15] = Antibacterial activity against sensitive Pediococcus cerevisiae ATCC 808 assessed as reduction; assay type: functional; procedure, shortened: as §3
[16] = Antibacterial activity against chlorguanide triazine-resistant Pediococcus cerevisiae ATCC 808 assessed as reduction in growth; assay type: functional; procedure, shortened: as §1
[17] = tested on: Pediococcus; experiment: Fold increase in resistance, ratio of IC50 for chlorguanide triazine-resistant Pediococcus cerevisiae ATCC 808 to IC50 for sensitive Pediococcus cerevisiae ATCC 808; assay type: functional; procedure, shortened: as §4
[18] = tested on: Escherichia coli; experiment: Antibacterial activity against sensitive Escherichia coli ATCC 10536 assessed as reduction in growth; assay type: functional, organism-based
Procedure, shortened: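 Growth inhibition in Sahyun et al. medium plus 0.6% acid-hydrolyzed casein. Growth read as turbidity on a Klett-Summerson photoelectric colorimeter. IC50 is the micromolar concentration giving 50% growth inhibition. Top concentration was 1000 μg/ml, or 100 μg/ml when compound was limited.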

[19] = tested on: Enterococcus faecium; experiment: Antibacterial activity against sensitive Streptococcus faecium ATCC 8043 assessed as reduction in growth in presence of 0.002 ug/ml folic acid; assay type: functional, organism-based; procedure, shortened: as §2

Compound	inhibition [1]	inhibition [2]	inhibition [3]	inhibition [4]	inhibition [5]	inhibition [6]	minimal effective dose [7] [mg/kg]	MCD [8] [mg/kg]	IC50 [9] [µM]	IC50 [10] [µM]	Ratio IC50 [11]	IC50 [12] [µM]	IC50 [13] [µM]	Ratio IC50 [14]	IC50 [15] [µM]	IC50 [16] [µM]	Ratio IC50 [17]	IC50 [18] [µM]	inhibition [19]
Nc1nc(N)c2cc(Oc3cc(Cl)cc(Cl)c3)ccc2n1	inactive	inactive	inactive	inactive	inactive	Active	320	640	0.009	1.3	144	0.25	0.04	0.16	0.12	1.4	11.7	2	inactive
Nc1nc(N)c2cc(S(=O)(=O)c3ccc4ccccc4c3)ccc2n1	inactive	inactive	inactive	inactive	inactive	Active	0.63	1.25	0.002	0.08	40	0.04	0.009	0.23	0.002	0.05	25	< 0.2	inactive
Nc1nc(N)c2cc(NCc3ccc(Cl)c(Cl)c3)ccc2n1	inactive	inactive	inactive	inactive	inactive	Active	20	80	0.006	2	330	0.4	0.03	0.08	0.2	0.7	3.5	33	inactive
C=C[C@H]1CN2CC[C@H]1C[C@H]2[C@H](O)c1ccnc2ccc(OC)cc12 [QUININE]	–	Active	–	Active	Active	–	640	>640	> 2500	> 2500	–	980	1200	1	780	850	1	1300	–
N=C(N)NC(=O)Nc1ccc([N+](=O)[O-])cc1	Active	Active	Active	Active	Active	–	640	640	1300	2500	2	157	1800	12	83	197	2	> 4480	Active
O=C1C(O)=C(CCCCCCCCC2CCCCC2)C(=O)c2ccccc21 [MENOCTONE]	Active	Active	Active	Active	Active	–	40	160	407	394	1	61	19	0.3	1000	570	0.6	> 2700	Active
Cc1nc(C)c(Cl)c(O)c1Cl [CLOPIDOL]	Active	Active	–	Active	Active	–	160	>640	3700	2200	0.6	1700	885	0.52	833	1000	1	> 5200	Active
CN1CCCCC1CNc1nc(-c2ccc(Cl)c(Cl)c2)nc(C(Cl)(Cl)Cl)n1 (centres undefined)	Active	Active	Active	Active	Active	–	160	320	132	128	0.97	3	3.2	1.1	4.9	3.8	1	–	Active
CC1(C)N=C(N)N=C(N)N1c1ccc(Cl)cc1 [CYCLOGUANIL]	inactive	inactive	inactive	inactive	inactive	–	20	40	0.017	3300	194000	16.3	2400	147	35	900	26	> 3470	inactive
Clc1ccc(Nc2nc(NCCCN3CCCC3)c3ccccc3n2)cc1Cl	–	Active	–	Active	Active	Active	–	–	32	22	0.7	10	5.7	0.6	3.5	7.9	2	10	Active
CC(CNc1nc(Nc2ccc(Cl)c(Cl)c2)nc(C(Cl)(Cl)Cl)n1)N(C)C (centres undefined)	Active	Active	Active	Active	Active	–	80	160	14.2	14.6	1	5.7	4.9	0.9	5.9	7.5	1	–	Active
C/C(=C\C(=N\NC(=N)N)c1ccccc1)c1ccccc1	–	Active	Active	Active	Active	Active	160	>640	11	60	6	48	41	1	25	13	0.5	51	inactive
